22 molecules from ChEMBL document CHEMBL5126577, “Discovery of honokiol thioethers containing 1,3,4-oxadiazole moieties as potential α-glucosidase and SARS-CoV-2 entry inhibitors” (Bioorg Med Chem, 2022) can be followed below.

For the experiment, the system named is SARS-CoV-2. Description: Antiviral activity against pseudovirus SARS-CoV-2 spike protein infected in HEK-293T cells overexpressing ACE2 assessed as inhibition on pseudovirus infection incubated for 52 hrs by luminescence based microplate reader analysis. Format: functional, organism-based. Conditions: Severe acute respiratory syndrome coronavirus 2, HEK-293T. In short, it runs like this: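 HEK-293T-ACE2h cells were pre-incubated with compound in DMEM for 2 h, then inoculated with luciferase-reporter spike pseudovirus plus 2-fold compound for about 2 h at 37 °C. The inoculum was replaced with fresh DMEM and cells were kept 48 h at 37 °C, then lysed. Luciferase luminescence was read, with virus-only cells set as 100%, and IC50 was computed.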
`C=CCc1cc(CSc2nnc(-c3ccccc3F)o2)c(O)c(-c2ccc(O)c(CC=C)c2)c1`: the IC50 was greater than 100 µM.
With `C=CCc1cc(-c2cc(CC=C)c3oc(SCc4nnc(-c5cccc(Cl)c5)o4)nc3c2)c2oc(SCc3nnc(-c4cccc(Cl)c4)o3)nc2c1` the figure was greater than 100 µM; with `C=CCc1cc(-c2cc(CC=C)c3oc(SCc4nnc(-c5ccccc5F)o4)nc3c2)c2oc(SCc3nnc(-c4ccccc4F)o3)nc2c1`, greater than 100 µM.
With `C=CCc1cc(-c2cc(CC=C)c3oc(SCc4nnc(-c5ccccc5C)o4)nc3c2)c2oc(SCc3nnc(-c4ccccc4C)o3)nc2c1` the figure was greater than 100 µM; with `C=CCc1cc(-c2cc(CC=C)c3oc(SCc4nnc(-c5ccc(C)cc5)o4)nc3c2)c2oc(SCc3nnc(-c4ccc(C)cc4)o3)nc2c1`, greater than 100 µM; with `C=CCc1cc(-c2cc(CC=C)c3oc(SCc4nnc(-c5cccc(F)c5)o4)nc3c2)c2oc(SCc3nnc(-c4cccc(F)c4)o3)nc2c1`, greater than 100 µM.
In the case of `C=CCc1cc(-c2cc(CC=C)c3oc(SCc4nnc(-c5ccc(Cl)cc5)o4)nc3c2)c2oc(SCc3nnc(-c4ccc(Cl)cc4)o3)nc2c1` it was greater than 100 µM; in that of `C=CCc1cc(-c2cc(CC=C)c3oc(SCc4nnc(-c5ccc(Br)cc5)o4)nc3c2)c2oc(SCc3nnc(-c4ccc(Br)cc4)o3)nc2c1`, greater than 100 µM.
Consider `C=CCc1cc(-c2cc(CC=C)c3oc(SCc4nnc(-c5cccc(OC)c5)o4)nc3c2)c2oc(SCc3nnc(-c4cccc(OC)c4)o3)nc2c1`, for which the IC50 is greater than 100 µM.
With `C=CCc1cc(-c2cc(CC=C)c3oc(SCc4nnc(-c5ccccc5)o4)nc3c2)c2oc(SCc3nnc(-c4ccccc4)o3)nc2c1` the figure was greater than 100 µM.
In the case of `C=CCc1cc(-c2cc(CC=C)c3oc(SCc4nnc(-c5ccc(F)cc5)o4)nc3c2)c2oc(SCc3nnc(-c4ccc(F)cc4)o3)nc2c1` it was greater than 100 µM; in that of `C=CCc1cc(CSc2nnc(-c3cccnc3)o2)c(O)c(-c2ccc(O)c(CC=C)c2)c1`, 45.6 µM; in that of `C=CCc1cc(-c2cc(CC=C)c3oc(SCc4nnc(-c5cccc(Br)c5)o4)nc3c2)c2oc(SCc3nnc(-c4cccc(Br)c4)o3)nc2c1`, greater than 100 µM.
In the case of `C=CCc1cc(-c2cc(CC=C)c3oc(SCc4nnc(-c5ccc(OC)cc5)o4)nc3c2)c2oc(SCc3nnc(-c4ccc(OC)cc4)o3)nc2c1` it was greater than 100 µM.
With `C=CCc1cc(-c2cc(CC=C)c3oc(SCc4nnc(-c5ccccc5OC)o4)nc3c2)c2oc(SCc3nnc(-c4ccccc4OC)o3)nc2c1`, the IC50 is greater than 100 µM.
With `C=CCc1cc(-c2cc(CC=C)c3oc(SCc4nnc(-c5ccccc5Cl)o4)nc3c2)c2oc(SCc3nnc(-c4ccccc4Cl)o3)nc2c1` the figure was 84.4 µM; with `C=CCc1cc(-c2cc(CC=C)c3oc(SCc4nnc(-c5cccc(C)c5)o4)nc3c2)c2oc(SCc3nnc(-c4cccc(C)c4)o3)nc2c1`, greater than 100 µM.
With `C=CCc1cc(CSc2nnc(-c3ccccc3Cl)o2)c(O)c(-c2ccc(O)c(CC=C)c2)c1` the figure was 85.2 µM; with `C=CCc1cc(CSc2nnc(-c3ccccc3)o2)c(O)c(-c2ccc(O)c(CC=C)c2)c1`, 17 µM; with `C=CCc1cc(CSc2nnc(-c3ccccc3C)o2)c(O)c(-c2ccc(O)c(CC=C)c2)c1`, greater than 100 µM.
In the case of `C=CCc1cc(-c2cc(CC=C)c3oc(SCc4nnc(-c5ccccc5Br)o4)nc3c2)c2oc(SCc3nnc(-c4ccccc4Br)o3)nc2c1` it was greater than 100 µM; in that of `C=CCc1ccc(O)c(-c2ccc(O)c(CC=C)c2)c1` [HONOKIOL], greater than 50 µM.
